Assay outcomes (PubChem BioAssay)
Insulin prom up: MIN6 insulin promoter up-regulation | MIN6 insulin promoter-GFP reporter, high-content imaging; active compounds read high | AID 1625 | z-score at 5 µM | 190,000 tested, 0.3% active;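 active means z-score above 3 at 5 µM with at least 500 cells counted in the well; inconclusive means wells under 500 cells, flagged as cytotoxic or low count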
SR-BI DiI inh: mouse SR-BI HDL lipid transfer inhibition; ldlA[mSR-BI] CHO cells, DiI-HDL uptake fluorescence, 3 h; AID 488896; 320,000 tested, 0.96% active; inhibition, % at 12.5 µM;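 active means mean replicate inhibition of at least 70% and a set share of replicates each scoring 70 or more; inconclusive means meets just one of the two criteria; inactive means fails both criteria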;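 further: 0% = median of neutral control wells and 100% = median of positive control wells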
beta cell repl: MIN6 beta-cell proliferation induction; MIN6 cells proliferation, ATPlite luminescence, 48 h; cells starved in 0.2% serum; 100% = growth in 10% serum; proliferation, % at 10 µM; 330,000 tested, 0.29% active; AID 2380;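 active means compounds whose signal lies at least 3.5 SD above the mean of all wells on their plate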;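 further: 0% = DMSO-treated cells in low-serum medium and 100% = 10% serum control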
SR-BI uptake up: SR-BI HDL lipid transfer activation; CHO ldlA[mSR-BI] cells, DiI-HDL uptake fluorescence, 3 h; 100 = double the neutral-control signal; activation, % at 12.5 µM; 320,000 tested, 0.096% active; AID 504775;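 active means mean replicate activation of at least 60% and every replicate at or above 60%; inconclusive means mean or all-replicate condition met, but not both; inactive means mean below 60% and not all replicates reaching 60%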;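 further: 0% = median plate neutral-control signal and 100% = twice that signal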
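Test system: SR-BI-overexpressing, LDLR-lacking CHO cells; Medium: Ham's F12 with 0.5% BSA, HEPES 25 mM, pH 7.4; Schedule: 3 h, 37 °C; Technique: bottom-read fluorescence, 550/595 nm.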
Calb FLC: affects C. albicans growth with fluconazole; C. albicans CaCi-2 + fluconazole, Alamar Blue growth, 48 h; growth inhibition, % (concentration not given with the values); 300,000 tested, 0.57% active; AID 1979;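 active means growth inhibition above about 58% in most replicates, limit read from the data, passing the limit was not always enough; inconclusive means exactly half the replicates above a set limit; inactive means most replicates below a set limit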;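 further: all wells also contain fluconazole at 8 µg/ml as a sub-toxic cotreatment; 0% = median of DMSO wells and 100% = median of geldanamycin control wells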
HTR2A ag: activates the mouse 5-HT2A serotonin receptor; P35363; CHO-K1 mHTR2A beta-arrestin complementation, luminescence; percent of 30 µM serotonin response; activation, % at 7.6 µM; 360,000 tested, 0.66% active; AID 624169;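 active means activation above a run cutoff, the mean activation of all tested compounds plus 3 SD, cut at about 14% in these data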;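 further: 0% = plate median of compound wells and 100% = 30 µM serotonin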
MOR ag counter: activates human mu opioid receptor in HTR2A counterscreen | shares compounds with HTR2A ag | U2OS OPRM1 beta-arrestin PathHunter, luminescence; DMSO 0%, DAMGO 9.3 µM 100% | activation, % at 9.3 µM | 2,300 tested, 5.3% active | AID 624380;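 active means mean activation above the mean of DMSO-only wells plus 3 SD, cut at about 0.5% in these data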
Target sequence (P35372 whole entry, looked up): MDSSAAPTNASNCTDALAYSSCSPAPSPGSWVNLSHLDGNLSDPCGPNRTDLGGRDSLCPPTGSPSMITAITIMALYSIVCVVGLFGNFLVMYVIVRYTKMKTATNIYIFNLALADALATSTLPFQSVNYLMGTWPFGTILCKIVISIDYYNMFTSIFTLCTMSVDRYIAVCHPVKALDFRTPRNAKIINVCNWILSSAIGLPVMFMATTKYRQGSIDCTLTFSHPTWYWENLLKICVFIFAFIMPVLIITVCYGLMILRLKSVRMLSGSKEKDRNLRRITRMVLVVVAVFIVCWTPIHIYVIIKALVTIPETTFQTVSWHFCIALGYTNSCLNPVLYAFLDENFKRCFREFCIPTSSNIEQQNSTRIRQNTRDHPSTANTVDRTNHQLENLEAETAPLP
HTR2A ag conf: mouse HTR2A agonism confirmed; shares compounds with HTR2A ag; CHO-K1 PathHunter beta-arrestin recruitment, luminescence; DMSO 0%, 30 µM serotonin 100%; activation, % at 7.6 µM; 2,300 tested, 19% active;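 active means mean activation across triplicates above the hit threshold derived in the original primary screen, cut at about 15% in these data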
An asterisk follows results filed as active; ? = inconclusive; nt = no result shown; ! = not confirmed by another sample. In the library only some 2.4% were active in any assay of this set; here they are far more common.

SMILES | Insulin prom up | SR-BI DiI inh | beta cell repl | SR-BI uptake up | Calb FLC | HTR2A ag | MOR ag counter | HTR2A ag conf
c1ccc(CNCCc2ccc3c(c2)OCO3)nc1 | 0.16 | -11.7 | -1.4 | 11.7 | -22.6 | 4.0 | nt | nt
O=C(c1cn(Cc2ccccc2F)c2ncccc12)C(F)(F)F | nt | 4.6 | 0.6 | -4.6 | -4.5 | 3.7 | nt | nt
C[C@]12CCC3C(CC[C@H]4C[C@@H](O)CC[C@]34C)C1CC[C@@H]2OC(=O)[C@H](N)CCCCN (stereo partly specified) | nt | 9.8 | -6.4 | -9.8 | nt | -1.2 | nt | nt
CCOP(=O)(OCC)C(O)c1ccc(Br)cc1 (stereo unspecified) | -0.02 | -15.0 | 0.0 | 15.0 | -24.2 | -3.2 | nt | nt
O=C(Cc1ccccc1)N1CCN(Cc2ccccc2Cl)CC1 | nt | 1.8 | 1.3 | -1.8 | -0.4 | 21.7* | -0.7 | 2.0
CN1CCN(C(=O)Cc2ccccc2)CC1 | 0.09 | -20.2 | 0.7 | 20.2 | -20.2 | 20.3* | -0.8 | 0.7
Cc1[nH]c2c(C(F)(F)F)cccc2c1CCN | 0.99 | -11.2 | -1.9 | 11.2 | 1.5 | 48.0* | -0.5 | 32.4*
CN1C[C@H](CO)C[C@@H]2c3cccc4[nH]cc(c34)C[C@H]21 | nt | nt | -3.1 | nt | -3.4 | 23.1* | -0.2 | 112.8*
FC(F)(F)c1ccc(CNCCc2c[nH]c3ccccc23)cc1 | nt | -5.7 | -1.6 | 5.7 | 1.5 | 1.5 | nt | nt
Cn1cccc1CNCCc1ccc(F)cc1 | nt | 8.3 | -0.2 | -8.3 | ? | 7.4 | nt | nt
Cc1cc([N+](=O)[O-])c2ccccc2[n+]1[O-] | -6.12 | -14.6 | -4.1 | 14.6 | ? | -3.1 | nt | nt
CC(=O)c1cccc(OCC(O)CN2CC=C(c3ccccc3)CC2)c1 (stereo unspecified) | -0.14 | 17.9 | 0.2 | -17.9 | -10.1 | 18.6* | -0.7 | 79.5*
N=Cc1c(O)n(-c2ccc(C34CC5CC(CC(C5)C3)C4)cc2)c(=O)[nH]c1=O | 1.03 | -12.9 | 0.0 | 12.9 | 2.6 | 1.4 | nt | nt
CC1CC2(C)C(=CC1=O)CCC1C3CCC(C)(O)C3(C)CC3OC312 (stereo unspecified) | nt | -16.7 | nt | 16.7 | nt | -1.2 | nt | nt
CCCCn1c(O)c(C(=O)/C=C/c2ccc3c(c2)OCO3)c(=O)[nH]c1=O | 0.78 | 8.4 | -2.5 | -8.4 | 0.4 | 26.7* | -0.5 | -1.8
N#Cc1c(Br)n(C2OC(CO)C(O)C2O)c2ncnc(N)c12 (stereo unspecified) | nt | 13.4 | nt | -13.4 | nt | 50.9* | -0.4 | 100.1*
C[C@H](NC(=O)N1C[C@H]2C[C@@H](C1)c1cccc(=O)n1C2)C(=O)Nc1cccc(F)c1 | nt | 11.8 | -4.5 | -11.8 | 0.6 | 2.7 | nt | nt
CC(C)(C)c1cc(OC(=O)Cc2ccccc2)ccc1O | nt | -14.9 | -3.8 | 14.9 | -5.2 | 15.3* | 0.5 | -0.9
Cc1cc(C)n2c(Br)c(CN3CC4CC(C3)c3cccc(=O)n3C4)nc2n1 (stereo unspecified) | -0.18 | -19.8 | 3.0 | 19.8 | -3.6 | 21.9* | -0.7 | -4.0
COc1ccc2[nH]cc(CCN)c2c1 | 0.59 | -6.5 | -3.6 | 6.5 | nt | 51.9* | -0.5 | 27.7*
CC(C)(O)/C=C/C(=O)C(C)(O)C1C(O)CC2(C)C3CC=C4C(C=C(O)C(=O)C4(C)C)C3(C)C(=O)CC12C (stereo unspecified) | nt | -9.8 | nt | 9.8 | nt | 29.9* | 0.0 | 7.8
C[C@]12CC[C@H](OS(=O)(=O)O)CC1=CC[C@@H]1[C@@H]2CC[C@]2(C)C(=O)CC[C@@H]12 | nt | 0.7 | -1.0 | -0.7 | 9.1 | 14.8*! | 0.4 | 5.7
C=Cc1cc(OC)c2c(c1)c(=O)oc1c2cc(OC)c2c(O)ccc(C3OC(C)C(O)C(C)(O)C3O)c21 (stereo unspecified) | nt | 15.1 | nt | -15.1 | nt | 4.9 | nt | nt
CCOc1cc2c(cc1OCC)-n1cccc1C(c1ccc(C(C)C)cc1)NC2 (stereo unspecified) | nt | 60.2 | -6.0 | -60.2 | -1.7 | -1.0 | nt | nt
COc1ccc2c(c1O)-c1c(OC)c(OC)cc3c1[C@H](C2)N(C)CC3 | nt | -2.0 | -2.0 | 2.0 | nt | -3.0 | nt | nt
Cc1ccc(C2=NC(C)(C)N3C2C3c2ccc([N+](=O)[O-])cc2)cc1 (stereo unspecified) | -1.15 | -8.4 | 0.2 | 8.4 | -0.3 | -2.1 | nt | nt
